Measurements as given in ChEMBL document CHEMBL1961794, “Regulation of circadian behaviour and metabolism by synthetic REV-ERB agonists” (Nature, 2012).
Calls of active or inactive are those of the source. The calls are words filed in the database; no cut-off is given here.

Tests used:
[1] = Plasma concentration after 4 hours at 10mg/kg ip dose (10mg/ml suspension in 10%DMSO/10%Tween80); type: ADME, organism-based; conditions: mouse, read-out: Conc_plasma
Summary of the method: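 Mice received a single 10 mg/kg i.p. dose as a 10 mg/ml suspension in DMSO/Tween80/water (10/10/80). Plasma was sampled at 1, 2, 4 and 8 h post-injection and drug concentration reported in μM. Mean ± s.e.m., n=3.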

Mus musculus [2] = test: Decreased expression of REV-ERB responsive gene Srebf1 in mouse liver after 6 days at 100 mg/kg; type: functional, organism-based; design: dose 100 mg/kg
[3] = molecular target: Thyroid hormone receptor beta (Homo sapiens) (UniProt P10828); test: Effect on THRB(NR1A2) dependent reporter activity in HEK293 cells at 20 uM; type: cell-based
Summary of the method: (§1)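 Cotransfection assay in HEK293 cells with Gal4 DNA-binding domain–nuclear receptor fusions, covering a panel of all 48 human nuclear receptors. Compounds were tested at 20 μM, with reporter luciferase as the read-out. Mean ± s.e.m., n=3.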

[4] = molecular target: Nuclear receptor subfamily 0 group B member 2 (Homo sapiens) (UniProt Q15466); test: Effect on SHP(NR0B2) dependent reporter activity in HEK293 cells at 20 uM; type: cell-based; summary of the method: as §1
[5] = molecular target: Nuclear receptor subfamily 4 group A member 3 (Homo sapiens) (UniProt Q92570); test: Effect on NOR1(NR4A3) dependent reporter activity in HEK293 cells at 20 uM; type: cell-based
Summary of the method: (§2)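 Specificity panel covering all 48 human nuclear receptors. HEK293 cells cotransfected with Gal4 DNA-binding domain–nuclear receptor fusions and a luciferase reporter. Compound tested at a single 20 μM concentration. Mean ± s.e.m., n=3.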

[6] = molecular target: Steroid hormone receptor ERR1 (Homo sapiens) (UniProt P11474); test: Effect on ERR1(NR3B1) dependent reporter activity in HEK293 cells at 20 uM; type: cell-based; summary of the method: as §2
[7] = molecular target: Retinoic acid receptor beta (Homo sapiens) (UniProt P10826); test: Effect on RARB(NR1B2) dependent reporter activity in HEK293 cells at 20 uM; type: cell-based; summary of the method: as §2
Chain of Retinoic acid receptor beta (Homo sapiens) (P10826 whole entry): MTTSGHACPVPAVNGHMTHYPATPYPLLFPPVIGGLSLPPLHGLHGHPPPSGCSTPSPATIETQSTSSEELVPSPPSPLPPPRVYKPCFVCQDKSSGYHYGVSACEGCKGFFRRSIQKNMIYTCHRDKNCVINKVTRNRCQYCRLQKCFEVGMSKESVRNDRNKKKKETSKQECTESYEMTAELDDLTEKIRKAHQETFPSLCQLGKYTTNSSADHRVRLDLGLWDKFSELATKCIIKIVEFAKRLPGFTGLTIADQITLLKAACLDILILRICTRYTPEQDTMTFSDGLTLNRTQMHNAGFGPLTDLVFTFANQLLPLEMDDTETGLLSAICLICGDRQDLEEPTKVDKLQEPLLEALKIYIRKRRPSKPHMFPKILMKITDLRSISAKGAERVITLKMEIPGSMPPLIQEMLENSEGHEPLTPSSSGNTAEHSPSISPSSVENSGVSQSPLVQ

[8] = molecular target: Nuclear receptor subfamily 4 group A member 2 (Homo sapiens) (UniProt P43354); test: Effect on NURR1(NR4A2) dependent reporter activity in HEK293 cells at 20 uM; type: cell-based; summary of the method: as §2
Chain of Nuclear receptor subfamily 4 group A member 2 (Homo sapiens) (P43354 whole entry): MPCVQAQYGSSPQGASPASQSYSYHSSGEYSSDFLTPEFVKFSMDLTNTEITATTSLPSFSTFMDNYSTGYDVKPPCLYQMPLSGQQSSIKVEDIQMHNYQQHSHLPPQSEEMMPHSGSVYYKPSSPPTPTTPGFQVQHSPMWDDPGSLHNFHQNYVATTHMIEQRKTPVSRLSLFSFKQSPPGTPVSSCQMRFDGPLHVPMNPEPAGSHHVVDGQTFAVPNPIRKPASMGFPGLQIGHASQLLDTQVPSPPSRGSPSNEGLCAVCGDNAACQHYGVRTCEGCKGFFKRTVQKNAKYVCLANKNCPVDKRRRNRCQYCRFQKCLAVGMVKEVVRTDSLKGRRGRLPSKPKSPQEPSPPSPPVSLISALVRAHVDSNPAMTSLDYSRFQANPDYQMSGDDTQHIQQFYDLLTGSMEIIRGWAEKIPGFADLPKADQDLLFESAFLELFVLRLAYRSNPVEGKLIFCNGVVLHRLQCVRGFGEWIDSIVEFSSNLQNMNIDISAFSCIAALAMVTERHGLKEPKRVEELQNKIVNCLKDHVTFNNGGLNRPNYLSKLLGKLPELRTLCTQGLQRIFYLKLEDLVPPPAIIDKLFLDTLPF

[9] = molecular target: Nuclear receptor ROR-alpha (Homo sapiens) (UniProt P35398); test: Effect on RORA(NR1F1) dependent reporter activity in HEK293 cells at 20 uM; type: cell-based; summary of the method: as §2
Chain of Nuclear receptor ROR-alpha (Homo sapiens) (P35398 whole entry): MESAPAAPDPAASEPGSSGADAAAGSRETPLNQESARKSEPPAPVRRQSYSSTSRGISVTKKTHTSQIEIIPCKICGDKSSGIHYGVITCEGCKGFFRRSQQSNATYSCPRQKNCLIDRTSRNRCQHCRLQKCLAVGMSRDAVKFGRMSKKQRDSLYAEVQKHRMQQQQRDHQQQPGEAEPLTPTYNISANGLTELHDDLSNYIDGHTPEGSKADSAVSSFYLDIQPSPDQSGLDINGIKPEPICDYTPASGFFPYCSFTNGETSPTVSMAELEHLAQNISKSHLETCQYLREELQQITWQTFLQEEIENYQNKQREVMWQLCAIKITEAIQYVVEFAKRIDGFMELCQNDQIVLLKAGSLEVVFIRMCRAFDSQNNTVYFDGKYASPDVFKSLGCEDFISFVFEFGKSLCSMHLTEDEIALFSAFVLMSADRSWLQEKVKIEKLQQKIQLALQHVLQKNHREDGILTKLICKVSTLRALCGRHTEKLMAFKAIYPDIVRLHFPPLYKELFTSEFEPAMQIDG

[10] = molecular target: Peroxisome proliferator-activated receptor gamma (Homo sapiens) (UniProt P37231); test: Effect on PPARG(NR1C3) dependent reporter activity in HEK293 cells at 20 uM; type: cell-based; summary of the method: as §2
[11] = molecular target: Estrogen receptor (Homo sapiens) (UniProt P03372); test: Effect on ESR1(NR3A1) dependent reporter activity in HEK293 cells at 20 uM; type: cell-based; summary of the method: as §2
[12] = molecular target: Oxysterols receptor LXR-beta (Homo sapiens) (UniProt P55055); test: Effect on LXRB(NR1H2) dependent reporter activity in HEK293 cells at 20 uM; type: cell-based; summary of the method: as §2
[13] = molecular target: Hepatocyte nuclear factor 4-gamma (Homo sapiens) (UniProt Q14541); test: Effect on HNF4G(NR2A2) dependent reporter activity in HEK293 cells at 20 uM; type: cell-based; summary of the method: as §2
[14] = molecular target: Photoreceptor-specific nuclear receptor (Homo sapiens) (UniProt Q9Y5X4); test: Effect on PNR(NR2E3) dependent reporter activity in HEK293 cells at 20 uM; type: cell-based; summary of the method: as §2
[15] = molecular target: Androgen receptor (Homo sapiens) (UniProt P10275); test: Effect on AR(NR3C4) dependent reporter activity in HEK293 cells at 20 uM; type: cell-based; summary of the method: as §2
[16] = molecular target: Retinoic acid receptor RXR-alpha (Homo sapiens) (UniProt P19793); test: Effect on RXRA(NR2B1) dependent reporter activity in HEK293 cells at 20 uM; type: cell-based; summary of the method: as §2
Chain of Retinoic acid receptor RXR-alpha (Homo sapiens) (P19793 whole entry): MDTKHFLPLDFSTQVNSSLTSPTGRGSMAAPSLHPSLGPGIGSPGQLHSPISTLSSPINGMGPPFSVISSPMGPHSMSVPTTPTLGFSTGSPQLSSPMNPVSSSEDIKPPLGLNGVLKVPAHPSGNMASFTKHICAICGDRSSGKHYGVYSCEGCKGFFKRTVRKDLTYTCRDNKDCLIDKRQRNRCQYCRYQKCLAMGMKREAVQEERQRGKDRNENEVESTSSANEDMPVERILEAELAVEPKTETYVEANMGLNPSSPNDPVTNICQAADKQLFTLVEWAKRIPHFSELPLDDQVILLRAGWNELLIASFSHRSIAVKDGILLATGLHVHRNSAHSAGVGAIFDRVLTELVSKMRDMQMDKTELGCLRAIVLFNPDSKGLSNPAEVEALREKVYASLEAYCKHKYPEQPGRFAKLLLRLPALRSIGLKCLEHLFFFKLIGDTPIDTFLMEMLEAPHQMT

[17] = molecular target: Nuclear receptor subfamily 2 group C member 1 (Homo sapiens) (UniProt P13056); test: Effect on TR2(NR2C1) dependent reporter activity in HEK293 cells at 20 uM; type: cell-based; summary of the method: as §1
Chain of Nuclear receptor subfamily 2 group C member 1 (Homo sapiens) (P13056 whole entry): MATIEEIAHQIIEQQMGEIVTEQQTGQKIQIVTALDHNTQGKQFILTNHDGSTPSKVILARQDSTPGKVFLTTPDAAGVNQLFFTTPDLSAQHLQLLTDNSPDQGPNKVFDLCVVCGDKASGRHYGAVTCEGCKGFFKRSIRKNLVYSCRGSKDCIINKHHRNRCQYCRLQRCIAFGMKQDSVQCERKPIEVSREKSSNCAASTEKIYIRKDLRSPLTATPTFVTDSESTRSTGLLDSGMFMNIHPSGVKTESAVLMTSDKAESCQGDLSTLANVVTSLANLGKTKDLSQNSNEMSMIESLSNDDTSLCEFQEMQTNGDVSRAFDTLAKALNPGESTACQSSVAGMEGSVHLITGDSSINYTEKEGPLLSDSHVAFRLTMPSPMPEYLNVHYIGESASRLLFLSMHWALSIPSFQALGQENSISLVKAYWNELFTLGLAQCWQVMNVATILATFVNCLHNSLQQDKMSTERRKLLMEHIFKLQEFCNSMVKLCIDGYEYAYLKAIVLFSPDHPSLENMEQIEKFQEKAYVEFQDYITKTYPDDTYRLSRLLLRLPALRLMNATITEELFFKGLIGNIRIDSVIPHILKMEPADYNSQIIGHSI

[18] = molecular target: Bile acid receptor (Homo sapiens) (UniProt Q96RI1); test: Effect on BAR(NR1H4) dependent reporter activity in HEK293 cells at 20 uM; type: cell-based; summary of the method: as §2
[19] = molecular target: Nuclear receptor subfamily 6 group A member 1 (Homo sapiens) (UniProt Q15406); test: Effect on GCNF(NR6A1) dependent reporter activity in HEK293 cells at 20 uM; type: cell-based; summary of the method: as §2
[20] = molecular target: Nuclear receptor subfamily 1 group I member 2 (Homo sapiens, UniProt O75469); test: Effect on PXR(NR1I2) dependent reporter activity in HEK293 cells at 20 uM; type: cell-based; conditions: hek293, 20 µM; summary of the method: as §2
Mus musculus [21] = test: Decreased expression of REV-ERB responsive gene Serpine1 in mouse liver after 6 days at 100 mg/kg; type: functional, organism-based; design: dose 100 mg/kg
[22] = molecular target: Glucocorticoid receptor (Homo sapiens) (UniProt P04150); test: Effect on GCR(NR3C1) dependent reporter activity in HEK293 cells at 20 uM; type: cell-based; summary of the method: as §2
Chain of Glucocorticoid receptor (Homo sapiens) (P04150 whole entry): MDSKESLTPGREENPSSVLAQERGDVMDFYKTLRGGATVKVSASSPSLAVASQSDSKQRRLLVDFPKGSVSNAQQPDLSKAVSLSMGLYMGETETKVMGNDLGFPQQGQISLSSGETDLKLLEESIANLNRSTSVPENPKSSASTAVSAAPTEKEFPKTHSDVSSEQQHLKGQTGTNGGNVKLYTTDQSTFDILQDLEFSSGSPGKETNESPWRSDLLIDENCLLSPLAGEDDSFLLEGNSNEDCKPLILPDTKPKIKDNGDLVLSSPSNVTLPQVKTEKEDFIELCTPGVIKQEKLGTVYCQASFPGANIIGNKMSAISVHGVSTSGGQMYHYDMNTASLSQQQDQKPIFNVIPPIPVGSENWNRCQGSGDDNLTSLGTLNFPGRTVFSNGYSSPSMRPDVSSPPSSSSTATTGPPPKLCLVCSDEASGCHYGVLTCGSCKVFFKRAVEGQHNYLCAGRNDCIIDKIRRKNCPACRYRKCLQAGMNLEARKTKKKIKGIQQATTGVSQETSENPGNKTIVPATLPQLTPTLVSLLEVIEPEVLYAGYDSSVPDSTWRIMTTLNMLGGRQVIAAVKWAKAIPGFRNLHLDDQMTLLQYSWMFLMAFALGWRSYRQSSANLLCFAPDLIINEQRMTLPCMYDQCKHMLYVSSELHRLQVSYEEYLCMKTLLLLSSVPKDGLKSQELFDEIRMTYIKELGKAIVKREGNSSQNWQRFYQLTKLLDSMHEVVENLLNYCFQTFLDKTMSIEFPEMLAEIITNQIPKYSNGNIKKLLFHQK

[23] = molecular target: Steroidogenic factor 1 (Homo sapiens) (UniProt Q13285); test: Effect on SF1(NR5A1) dependent reporter activity in HEK293 cells at 20 uM; type: cell-based; summary of the method: as §2
[24] = molecular target: Progesterone receptor (Homo sapiens) (UniProt P06401); test: Effect on PGR(NR3C3) dependent reporter activity in HEK293 cells at 20 uM; type: cell-based; summary of the method: as §2
[25] = molecular target: Nuclear receptor subfamily 1 group D member 2 (Homo sapiens, UniProt Q14995); test: Increased REV-ERB-beta LBD dependent repressor activity in HEK293 cell reporter assay; type: cell-based
Chain of Nuclear receptor subfamily 1 group D member 2 (Q14995 whole entry, the tested form may be a part): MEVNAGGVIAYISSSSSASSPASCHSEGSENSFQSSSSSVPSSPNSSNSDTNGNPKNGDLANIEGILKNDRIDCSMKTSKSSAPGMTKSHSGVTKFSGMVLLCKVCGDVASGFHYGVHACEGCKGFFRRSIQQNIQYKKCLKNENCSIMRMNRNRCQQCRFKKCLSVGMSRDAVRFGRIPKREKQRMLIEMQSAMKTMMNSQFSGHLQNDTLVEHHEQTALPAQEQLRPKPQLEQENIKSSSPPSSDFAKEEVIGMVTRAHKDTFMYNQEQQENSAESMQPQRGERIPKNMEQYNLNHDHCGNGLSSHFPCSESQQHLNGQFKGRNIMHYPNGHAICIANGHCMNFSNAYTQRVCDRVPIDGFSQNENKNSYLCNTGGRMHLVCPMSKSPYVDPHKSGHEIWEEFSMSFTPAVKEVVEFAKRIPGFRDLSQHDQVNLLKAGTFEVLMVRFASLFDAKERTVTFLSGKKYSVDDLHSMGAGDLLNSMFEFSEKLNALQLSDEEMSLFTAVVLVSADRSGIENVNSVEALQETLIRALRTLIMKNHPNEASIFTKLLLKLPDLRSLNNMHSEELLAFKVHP

[26] = molecular target: Mineralocorticoid receptor (Homo sapiens) (UniProt P08235); test: Effect on MCR(NR3C2) dependent reporter activity in HEK293 cells at 20 uM; type: cell-based; summary of the method: as §2
Chain of Mineralocorticoid receptor (Homo sapiens) (P08235 whole entry, the tested form may be a part): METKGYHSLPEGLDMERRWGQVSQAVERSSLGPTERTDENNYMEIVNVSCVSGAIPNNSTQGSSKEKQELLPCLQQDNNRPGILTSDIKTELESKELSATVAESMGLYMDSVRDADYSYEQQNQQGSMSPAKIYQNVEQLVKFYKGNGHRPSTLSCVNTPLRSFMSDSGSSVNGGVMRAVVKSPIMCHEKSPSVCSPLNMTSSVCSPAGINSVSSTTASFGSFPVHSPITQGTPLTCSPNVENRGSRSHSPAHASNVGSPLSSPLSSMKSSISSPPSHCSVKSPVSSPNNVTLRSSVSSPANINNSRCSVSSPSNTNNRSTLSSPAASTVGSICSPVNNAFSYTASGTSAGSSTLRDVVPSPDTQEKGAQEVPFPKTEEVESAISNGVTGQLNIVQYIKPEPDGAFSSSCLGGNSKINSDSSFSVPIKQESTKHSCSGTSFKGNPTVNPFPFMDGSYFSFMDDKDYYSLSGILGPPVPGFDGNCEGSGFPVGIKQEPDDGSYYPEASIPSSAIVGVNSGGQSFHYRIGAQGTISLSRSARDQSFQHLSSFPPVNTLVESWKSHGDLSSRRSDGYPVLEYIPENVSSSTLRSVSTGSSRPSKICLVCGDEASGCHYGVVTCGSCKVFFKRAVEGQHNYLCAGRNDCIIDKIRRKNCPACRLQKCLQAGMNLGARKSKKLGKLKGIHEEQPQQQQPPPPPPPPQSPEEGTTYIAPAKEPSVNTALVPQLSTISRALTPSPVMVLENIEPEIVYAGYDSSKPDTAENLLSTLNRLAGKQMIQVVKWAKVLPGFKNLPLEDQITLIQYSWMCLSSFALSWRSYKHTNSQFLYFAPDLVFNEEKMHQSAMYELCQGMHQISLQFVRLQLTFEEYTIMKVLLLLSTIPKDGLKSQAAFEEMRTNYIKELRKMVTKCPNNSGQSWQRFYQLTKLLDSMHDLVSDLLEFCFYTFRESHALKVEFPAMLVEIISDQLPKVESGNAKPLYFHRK

[27] = molecular target: T1, Nuclear receptor subfamily 1 group D member 1 (Homo sapiens, UniProt P20393); test: Increased REV-ERB-alpha LBD dependent repressor activity in HEK293 cell reporter assay; type: cell-based; conditions: read-out: IC50
T1 sequence (P20393 whole entry): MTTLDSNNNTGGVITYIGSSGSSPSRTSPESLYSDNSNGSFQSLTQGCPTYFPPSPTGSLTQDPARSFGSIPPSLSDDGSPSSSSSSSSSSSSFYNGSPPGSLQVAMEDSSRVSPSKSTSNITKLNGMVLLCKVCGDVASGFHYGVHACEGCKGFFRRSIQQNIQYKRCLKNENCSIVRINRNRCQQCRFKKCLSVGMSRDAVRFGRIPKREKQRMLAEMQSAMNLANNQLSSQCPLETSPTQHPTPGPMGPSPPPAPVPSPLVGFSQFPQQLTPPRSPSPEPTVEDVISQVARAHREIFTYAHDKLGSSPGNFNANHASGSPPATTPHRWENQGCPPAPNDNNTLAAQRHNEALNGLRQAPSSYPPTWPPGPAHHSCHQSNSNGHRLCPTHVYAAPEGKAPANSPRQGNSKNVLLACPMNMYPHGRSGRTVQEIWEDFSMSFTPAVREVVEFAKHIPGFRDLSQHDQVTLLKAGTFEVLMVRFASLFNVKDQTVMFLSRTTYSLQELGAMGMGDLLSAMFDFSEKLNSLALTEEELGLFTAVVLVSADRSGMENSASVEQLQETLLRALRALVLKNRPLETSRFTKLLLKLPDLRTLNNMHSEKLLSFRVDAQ

| Structure (SMILES) | concentration at 4 h [1] | Reduced_Srebf1_gene_exp (Mus musculus [2]) | inhibition [3] | inhibition [4] | inhibition [5] | inhibition [6] | inhibition [7] | inhibition [8] | inhibition [9] | inhibition [10] | inhibition [11] | inhibition [12] | inhibition [13] | inhibition [14] | inhibition [15] | inhibition [16] | inhibition [17] | inhibition [18] | inhibition [19] | Inhibition [20] | further results |
| --- | --- | --- | --- | --- | --- | --- | --- | --- | --- | --- | --- | --- | --- | --- | --- | --- | --- | --- | --- | --- | --- |
| CCOC(=O)N1CCC(CN(Cc2ccc(Cl)cc2)Cc2ccc([N+](=O)[O-])s2)C1 (stereo not drawn) [SR9009] | 220 nM | Active | inactive | inactive | inactive | inactive | inactive | inactive | inactive | inactive | inactive | inactive | inactive | inactive | inactive | inactive | inactive | inactive | inactive | Not Active | Reduced_Serpine1_gene_exp (Mus musculus [21]): Active; inhibition [22]: inactive; inhibition [23]: inactive; inhibition [24]: inactive; IC50 [25]: 800 nM (agonist); inhibition [26]: inactive |
| CCCCCNC(=O)N1CCC(CN(Cc2ccc(Cl)cc2)Cc2ccc([N+](=O)[O-])s2)C1 (stereo not drawn) [SR9011] | 110 nM | Active | inactive | inactive | inactive | inactive | inactive | inactive | inactive | inactive | inactive | inactive | inactive | inactive | inactive | inactive | inactive | inactive | inactive | Not Active | Reduced_Serpine1_gene_exp (Mus musculus [21]): Active; inhibition [22]: inactive; inhibition [23]: inactive; inhibition [24]: inactive; IC50 [27]: 790 nM (agonist); IC50 [25]: 560 nM (agonist); inhibition [26]: inactive |
